From PubChem
OX1R antag-1 – blocks the human orexin 1 receptor; inhibition, % at 6.6 µM; AID 485270; 330,000 compounds, 1.8% hits; OX1R-expressing cells, FRET antagonist read-out; O43613; in the data active means inhibition mostly above about 38%, no sharp cut-off; inactive means mostly below about 40%;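 further: 0% = agonist challenge alone and 100% = reference antagonist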
Target sequence (O43613 whole entry, looked up): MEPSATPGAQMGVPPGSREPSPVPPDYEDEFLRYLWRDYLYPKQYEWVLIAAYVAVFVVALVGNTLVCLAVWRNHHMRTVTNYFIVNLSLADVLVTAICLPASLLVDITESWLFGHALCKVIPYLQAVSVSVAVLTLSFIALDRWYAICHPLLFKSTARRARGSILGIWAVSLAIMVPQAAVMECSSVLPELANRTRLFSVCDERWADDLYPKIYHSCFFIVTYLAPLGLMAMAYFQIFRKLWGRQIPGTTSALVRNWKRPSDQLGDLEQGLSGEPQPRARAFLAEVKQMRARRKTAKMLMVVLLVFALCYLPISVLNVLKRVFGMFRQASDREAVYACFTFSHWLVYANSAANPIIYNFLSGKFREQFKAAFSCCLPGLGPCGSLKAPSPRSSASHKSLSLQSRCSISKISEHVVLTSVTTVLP
TAAR1 antagonist – human TAAR1 antagonism. inhibition, % at 3 µM. 360,000 compounds, 1.5% hits. CHO RD-HGA16 TAAR1, Fluo-8 calcium fluorescence, antagonist;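 active means inhibition above a per-plate cutoff, the mean inhibition of test compounds on that plate plus 3 SD, cut at about 49% in these data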;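 further: 0% = DMSO plus EC80 beta-PEA response and 100% = DMSO alone without agonist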
Target sequence (Q96RJ0 whole entry, looked up): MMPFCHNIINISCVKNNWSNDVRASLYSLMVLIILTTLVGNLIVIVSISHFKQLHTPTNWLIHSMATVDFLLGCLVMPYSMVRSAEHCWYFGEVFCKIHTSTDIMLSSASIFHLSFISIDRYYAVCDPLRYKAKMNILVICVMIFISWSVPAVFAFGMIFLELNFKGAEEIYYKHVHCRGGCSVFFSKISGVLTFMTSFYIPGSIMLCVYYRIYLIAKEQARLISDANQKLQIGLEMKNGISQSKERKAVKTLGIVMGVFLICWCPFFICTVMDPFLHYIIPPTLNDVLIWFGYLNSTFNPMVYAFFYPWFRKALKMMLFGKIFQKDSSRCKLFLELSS
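System: RD-HGA16 CHO cells with stable hTAAR1 and Gα16 | Probe or stimulus: EC80 β-phenethylamine stimulus | Dosing: 3 µM, single point | Times: Dye loading 75 min at 37 °C, then 30 min room temperature | Measured by: Fluo-8 calcium-sensitive fluorescence | Read-out basis: % inhibition of agonist calcium response | Replicates: n of 1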
OX1R antag-2 – antagonists of human orexin 1 receptor; CHO/OX1R cells, Fluo-8 calcium fluorescence, orexin A; O43613; inhibition, % at 5 µM; 330,000 compounds, 0.43% hits;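 active means inhibition above its plate's threshold, mean inhibition of all tested compounds on the plate plus 3 SD, cut at about 37% in these data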;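 further: 0% = orexin A challenge wells and 100% = SB-334867-A antagonist wells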
CHO parental Ca – counter-screen for OX1R antagonists: effect in parental CHO cells. 330,000 compounds, 0.63% hits. inhibition, % at 5.6 µM. AID 463079. parental CHO-K1, ATP-induced calcium, Fluo-8 fluorescence;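 active means inhibition above that plate's mean sample inhibition plus 3 SD, cut at about 26% in these data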;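 further: 0% = ATP-challenged DMSO wells and 100% = DMSO wells without ATP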
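Test system: parental CHO cells; detection: calcium-sensitive Fluo-8 fluorescence; evaluation: percent inhibition of calcium signal; also added: ATP as calcium-mobilizing challenge; repeats: one well per compound; control set: ATP-challenged DMSO wells low, unchallenged DMSO wells high; compound: single nominal dose of 5.6 µM per compound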
GPR7 antagonist – human neuropeptides B/W receptor 1 antagonism; P48145; GPR7-expressing cells, fluorescence antagonist assay; inhibition, % at 4.4 µM; 290,000 compounds, 1.1% hits; AID 1861; in the data active means inhibition above about 16%, passing the limit was not always enough;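 further: cells stimulated with the agonist NPW; 0% = agonist with vehicle and 100% = vehicle without agonist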
TAAR1 ag – agonists of human TAAR1 | Q96RJ0 | CHO RD-HGA16 TAAR1, Fluo-8 calcium fluorescence; vehicle wells 0%, saturating PEA agonist 100% | activation, % at 3 µM | 360,000 compounds, 0.99% hits | AID 624467;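 active means activation above the mean activation of all test compounds in the run plus 3 SD, cut at about 38% in these data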
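Benchmarks: low control DMSO, high control PEA (EC100); System: CHO RD-HGA16 cells carrying human TAAR1 plus Gα16; Detection: Fluo-8 fluorescence, 5 s baseline then 140 s kinetic read; Schedule: 17-24 h plating, Fluo-8 75 min 37 °C, 30 min RT; Read-out basis: % activation from peak over basal fluorescence ratio, DMSO-to-PEA scaled.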
TAAR1 ag conf – human TAAR1 agonism, confirmed. 2,400 compounds, 82% hits. CHO RD-HGA16 TAAR1, Fluo-8 calcium fluorescence; scaled: DMSO 0%, maximal phenethylamine 100%. shares compounds with TAAR1 ag. activation, % at 3 µM;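 active means activation above a cutoff set at the run's mean compound activation plus 3 SD, cut at about 39% in these data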
Ga16 nonsel ag – counter-screen for TAAR1 agonists: nonselective agonists in parental cells | AID 651787 | activation, % at 3 µM | shares compounds with TAAR1 ag | 2,400 compounds, 50% hits | CHO-Ga16 parental, Fluo-8 calcium fluorescence; normalized to maximal ATP response, DMSO zero;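 active means activation above the run cutoff, the mean activation over all tested wells plus 3 SD, cut at about 12% in these data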;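 further: 0% = DMSO wells and 100% = maximal ATP response on the peak over basal ratio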
TAAR1 desensitize – human TAAR1 agonist that also desensitizes the receptor; shares compounds with TAAR1 ag; CHO RD-HGA16 hTAAR1, Fluo-8 calcium, beta-PEA response inhibition; inhibition, % at 3 µM; 2,400 compounds, 46% hits;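 active means inhibition above the run cutoff, the mean inhibition of all test compounds plus 3 SD, cut at about 49% in these data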;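 further: beta-PEA stimulus applied at its EC80; loss of beta-PEA calcium signal after compound pretreatment read as receptor desensitization; 0% = DMSO with beta-PEA at EC80 and 100% = DMSO alone without agonist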
Ga16 antag count – counter-screen for TAAR1 agonists: nonselective Ga16 antagonists. CHO-Ga16 ATP-induced calcium, Fluo-8 fluorescence. 2,400 compounds, 39% hits. shares compounds with TAAR1 ag. AID 651952. inhibition, % at 3 µM;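 active means inhibition above the plate's mean compound inhibition plus 3 SD, computed per plate, cut at about 22% in these data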;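 further: 0% = EC80 ATP with DMSO and 100% = DMSO wells without ATP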
* hit, by the source's call; x = no result shown. Only some compounds are listed: those with a hit (about 4.5% of all), similar ones and a draw of the others.

SMILES | OX1R antag-1 | TAAR1 antagonist | OX1R antag-2 | CHO parental Ca | GPR7 antagonist | TAAR1 ag | TAAR1 ag conf | Ga16 nonsel ag | TAAR1 desensitize | Ga16 antag count
O=C(Cc1ccc(Cl)cc1)SCc1ccccc1 | 11 | 1 | -14 | -15 | x | 17 | x | x | x | x
Cc1ccc(N(CC(=O)NCC2CCCO2)C(=O)CCC(=O)Nc2nccs2)cc1 (stereo not drawn) | 13 | 5 | -8 | -10 | -1 | 7 | x | x | x | x
O=C(CCc1ccccc1)NNC(=O)c1ccncc1 | -2 | -5 | 8 | -2 | x | 12 | x | x | x | x
N#Cc1nc(-c2cccs2)oc1NCCc1ccccc1 | 16 | 3 | -13 | -12 | 3 | 51* | 49* | 3 | 25 | 17
Cc1cc([N+](=O)[O-])nn1CC(=O)NC(C)c1ccccc1 (stereo not drawn) | 12 | -14 | -7 | -16 | -7 | 4 | x | x | x | x
O=C(O)C1NCCc2ccccc21 (stereo not drawn) | 7 | 38 | -6 | -14 | 16 | 72* | 67* | 0 | 24 | 2
Cc1cccc(Nc2ccc3nonc3c2[N+](=O)[O-])c1C | 8 | -5 | 5 | 3 | 8 | -1 | x | x | x | x
CN(C)c1ccc(C=C2SC(=S)NC2=O)cc1 | x | 57* | x | x | x | 69* | 57* | 85* | 69* | 78*
Cc1ccc(-n2nnc3c(=O)n(CC(=O)NCc4ccccc4)cnc32)cc1 | 14 | -11 | -4 | 42* | -12 | 42* | 15 | 5 | -9 | 1
COc1ccc(CN2C(=O)CCC2(C)c2nc3ccccc3[nH]2)cc1 (stereo not drawn) | x | -5 | x | x | x | 2 | x | x | x | x
C=CCN(CC=C)S(=O)(=O)c1ccc2nc(NC(=O)C(C)C)sc2c1 | 31 | 8 | -2 | -20 | 4 | 40* | 69* | 31* | 28 | 11
Cc1cccn2c(CNCCc3ccccn3)c(C(=O)N3CCOCC3)nc12 | 24 | 9 | -16 | -5 | -8 | 49* | 68* | 5 | 41 | 18
Cc1ccc(CCNC(=O)C2CCN(S(=O)(=O)c3cccc4nsnc34)CC2)cc1 | 21 | 56* | -23 | -9 | -1 | 77* | 1 | 4 | 16 | 19
O=C(N[C@H](C(=O)N1CCC[C@H]1C(=O)NCCc1ccccc1Cl)c1ccccc1)c1ccco1 | x | -13 | x | x | x | 41* | 57* | 1 | 60* | 12
CCCCC(=O)Nc1ccc(C(=O)Nc2ccc(OC)cc2[N+](=O)[O-])cc1 | 32 | 76* | 24 | 27 | -5 | 99* | 18 | 4 | 26 | 20
CCCC(C(=O)Nc1ccc(C)c(S(=O)(=O)N2CCOCC2)c1)c1ccccc1 (stereo not drawn) | 14 | -56 | -23 | -39 | x | 0 | x | x | x | x
c1ccc(CCN2CN=C(Nc3nc4ccccc4s3)NC2)cc1 | 10 | 51* | -33 | -56 | -16 | 79* | 40* | 0 | 11 | 3
Cc1ccnc(N/C=C(\C#N)c2nc(-c3cccc(Br)c3)cs2)c1 | -1 | 68* | 13 | 20 | -3 | 124* | 77* | 86* | 68* | 63*
OC(c1ccccc1)(c1ccccc1)C1CCN(CCCOc2cccc(Cl)c2)CC1 | x | 50* | x | x | x | 39* | 42* | 27* | 48 | 49*
CCN(CC)c1ccc(/C=N/NC(=O)Cc2nnc(NC(=O)Nc3ccccc3)s2)cc1 | 6 | 21 | -10 | -12 | -19 | 57* | 50* | 0 | 36 | 11
Cc1ccn2c(CNCC3OCCc4ccccc43)c(C(=O)N3CCCCCC3)nc2c1 (stereo not drawn) | 14 | 39 | -21 | -20 | -11 | 84* | 81* | 5 | 71* | 14
CC(C)c1[nH]nc2c1C(c1ccc(F)cc1)N(Cc1ccccc1)C2=O (stereo not drawn) | x | -20 | x | x | x | 0 | x | x | x | x
COc1cc(COc2ccc(-c3nnco3)cc2)ccc1OC(F)F | 14 | 20 | -13 | -9 | -7 | 48* | 2 | 2 | -1 | 6
CC1(C)CC(=O)C=C(c2ccc(COC(=O)c3ccc(Br)cc3)cc2)C1=O | x | 31 | x | x | x | 3 | x | x | x | x
O=C(C(=O)N1CCN(C(=O)c2ccccc2C(F)(F)F)CC1)c1cccc(C(F)(F)F)c1 | x | -11 | x | x | x | 3 | x | x | x | x
SMILES | OX1R antag-1 | TAAR1 antagonist | OX1R antag-2 | CHO parental Ca | GPR7 antagonist | TAAR1 ag | TAAR1 ag conf | Ga16 nonsel ag | TAAR1 desensitize | Ga16 antag count
Cc1cc(N/N=C/c2cccc(F)c2)nc(NCc2ccccc2)n1 | 11 | 28 | -28 | -16 | -6 | 60* | 55* | 5 | 45 | 15
Cc1cc(C(=O)Nc2cccc(O)c2)c(C)o1 | 1 | 0 | 17 | 0 | -14 | 50* | 50* | 17* | 3 | 5
O=C(NCCc1ccccc1Cl)[C@@H]1CCCN1C(=O)[C@H](Cc1cccnc1)NC(=O)N1CCOCC1 | x | 11 | x | x | x | 49* | 77* | 0 | 46 | 5
O=C(CSc1nnc(NC(=O)C2CC2)s1)NCc1ccccc1Cl | 18 | -6 | -16 | -8 | -5 | -1 | x | x | x | x
CC12CCC(=O)C=C1CCC1C2C(O)CC2(C)C1CCC2(O)C(=O)COC(=O)COCC(=O)O (stereo not drawn) | x | -18 | x | x | x | 1 | x | x | x | x
Cc1ccccc1C(=O)N1CCC2CC1c1cc(Cl)ccc12 (stereo not drawn) | x | -10 | x | x | x | 4 | x | x | x | x
Cc1ccc(OCC(=O)NNC(=S)NC(=O)C2CC2)c(C)c1 | x | 14 | x | x | -11 | 49* | 48* | 50* | 36 | 39*
COC(=O)c1cccc(CSc2nc(-c3ccccc3)c(C#N)c(=O)[nH]2)c1 | 25 | -28 | -17 | -14 | 2 | 4 | x | x | x | x
COc1ccc(C(=O)C(=O)N2CCN(C(=O)c3ccccc3C(F)(F)F)CC2)cc1OC | x | -20 | x | x | x | 0 | x | x | x | x
Cn1c(=O)c2c(nc(N3CCc4ccccc4C3)n2Cc2ccc(Br)cc2)n(C)c1=O | 35 | -16 | -21 | -11 | -14 | 55* | 61* | 7 | 3 | 2
Cc1ccc(OCc2nnc(SCC(=O)Nc3sc(C)c(C)c3C#N)n2C)cc1 | 12 | 46 | 6 | 1 | -15 | 54* | 10 | 2 | 20 | 5
